Legend:
[1] = system: CT-26 cells; test: Cellular GSH quantitative analysis; assay type: cell-based; conditions: 1.0 mM, 0.5 and 2 hours
Summary of the method: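 CT-26 cells (RPMI 1640, 10% FBS, 37°C, 5% CO2) seeded in 24-well plates at 40,000 cells/well for 18 h. Medium replaced with serum-free medium containing test compound at various concentrations. After 0.5 or 2 h the cells were lysed and intracellular GSH was measured with a GSH/GSSG assay kit.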

[2] = system: CT-26 cells and MCF-7 cells; test: Cellular RNS detection, red fluorescent dye, microscopy and flow cytometry; assay type: cell-based; conditions: after 4 hours of treatment, CT-26 and MCF-7 cells
Summary of the method: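 CT-26 and MCF-7 cells (RPMI 1640, 10% FBS, 37°C, 5% CO2) grown in 24-well plates were preloaded with NO detection reagent for 2 h under normal culture conditions. The reagent was removed, and cells were exposed to test compound for 1, 2 or 4 h, with a commercial HNO donor as positive control. Cells were washed once, and red fluorescence was imaged by inverted fluorescence microscopy.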

[3] = HNO release half-life of IL-NONOates in PBS, UV absorbance decay at 330 nm; assay type: physicochemical; conditions: IL-NONOate formed from the IL; 37°C, pH 7.4, 0.01 M phosphate buffer (PBS)
[4] = ITC binding of ILs to cardiolipin; conditions: compared with [Ch][Tau] or [EMIm][APA]
Summary of the method: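 Isothermal titration calorimetry at 25°C. An aqueous solution of test compound in the syringe was titrated into aqueous 18:1 cardiolipin in the sample cell. One small injection was followed by 28 larger injections, each lasting 10 s, with 120 s between injections and stirring at 1001 rpm. The binding constant was obtained from analysis of the calorimetric data.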

[5] = NO absorption by ILs, gravimetric method; assay type: physicochemical; conditions: 30°C until full absorption
Summary of the method: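 The system was purged with N2 (60 ml/min, 30 min). NO at atmospheric pressure was then bubbled at about 20 ml/min through about 1 g of test compound held in a metal block at 30°C. Uptake was weighed at regular intervals on a balance (±0.0001 g) until absorption was complete, and expressed as mol NO per mol compound.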

SMILES	t1/2 (HNO release half-life) [3] [h]	Absorption capacity [5]	also measured
[Na+].[Na+].[O-][N+]([O-])=NO [AS, Na2N2O3]	–	–	intracellular GSH levels [1]: restoration of GSH; intracellular RNS level [2]: failed to achieve this goal
C[N+](C)(C)CCO.NCCC(=O)[O-] [[Ch][APA]]	17.68	1.70 mol NO per mol of IL	binding constant with CL, comparison [4]: significantly higher
C[N+](C)(C)CCO.NCCS(=O)(=O)[O-] [[Ch][Tau]]	–	1.67 mol NO per mol of IL	–
C1CCC2=NCCCN2CC1.NCCS(=O)(=O)O [[DBU][Tau]]	–	2.79 mol NO per mol of IL	–
CCn1cc[n+](C)c1.NCS(=O)(=O)[O-] [[EMIm][AMS]]	5.4	1.38 mol NO per mol of IL	–
CCn1cc[n+](C)c1.NCCC(=O)[O-] [[EMIm][APA]]	16.6	2.11 mol NO per mol of IL	–
CCn1cc[n+](C)c1.NCCCS(=O)(=O)[O-] [[EMIm][APS]]	16	2.79 mol NO per mol of IL	–
CCn1cc[n+](C)c1.NCCS(=O)(=O)[O-] [[EMIm][Tau]]	–	2.28 mol NO per mol of IL	–
C[N+](C)(CCO)CCO.NCCS(=O)(=O)[O-] [[HEMN][Tau]]	–	2.51 mol NO per mol of IL	–
CCCCCCCCCCCCCC[P+](CCCCCC)(CCCCCC)CCCCCC.NCCS(=O)(=O)[O-] [[P66614][Tau]]	5.42	3.33 mol NO per mol of IL	–

From PMC7673712 (Science Advances, 2020)
